According to ChEMBL document CHEMBL2429723, “Design and synthesis of MMP inhibitors with appended fluorescent tags for imaging and visualization of matrix metalloproteinase enzymes” (Bioorg Med Chem Lett, 2013):

Legend:
[1] = biological target: 72 kDa type IV collagenase (Homo sapiens, UniProt P08253); assay: Inhibition of human recombinant MMP2 using Mca-Lys-Pro-Leu-Gly-Leu-Dpa-Ala-Arg-NH2 as substrate by fluorescence plate reader analysis
Outline: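 rhMMP2 activated with 1 mM APMA in assay buffer (50 mM Tris, 10 mM CaCl2, 150 mM NaCl, 0.05% Brij-35, pH 7.5), 37 °C, 1 h, then diluted to 248 ng/mL. Enzyme and test samples combined at ambient temperature; substrate (25 µM) added to start. Kinetic fluorescence at 320 nm excitation/405 nm emission; blank-subtracted duplicates; IC50 from six-point curves.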

[2] = biological target: Matrix metalloproteinase-9 (Homo sapiens, UniProt P14780); assay: Inhibition of human MMP9
[3] = biological target: Matrix metalloproteinase-14 (Homo sapiens, UniProt P50281); assay: Inhibition of human recombinant MMP14 using Mca-Lys-Pro-Leu-Gly-Leu-Dpa-Ala-Arg-NH2 as substrate by fluorescence plate reader analysis
Outline: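 Enzyme and test samples combined at ambient temperature; substrate (20 µM) added to start. Kinetic read at 320/405 nm, substrate blank subtracted, duplicates, IC50 from six-point dose-response curves.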

MCF7 = assay: Cellular uptake in human MCF7 cells over-expressing MMP14 by confocal microscopy relative to control; type: ADME, cell-based
Outline: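 MMP-14-overexpressing and parental MCF7 cells incubated with the conjugate at 37 °C and imaged by confocal microscopy, parental cells serving as comparison.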

Chain of 72 kDa type IV collagenase (P08253 whole entry): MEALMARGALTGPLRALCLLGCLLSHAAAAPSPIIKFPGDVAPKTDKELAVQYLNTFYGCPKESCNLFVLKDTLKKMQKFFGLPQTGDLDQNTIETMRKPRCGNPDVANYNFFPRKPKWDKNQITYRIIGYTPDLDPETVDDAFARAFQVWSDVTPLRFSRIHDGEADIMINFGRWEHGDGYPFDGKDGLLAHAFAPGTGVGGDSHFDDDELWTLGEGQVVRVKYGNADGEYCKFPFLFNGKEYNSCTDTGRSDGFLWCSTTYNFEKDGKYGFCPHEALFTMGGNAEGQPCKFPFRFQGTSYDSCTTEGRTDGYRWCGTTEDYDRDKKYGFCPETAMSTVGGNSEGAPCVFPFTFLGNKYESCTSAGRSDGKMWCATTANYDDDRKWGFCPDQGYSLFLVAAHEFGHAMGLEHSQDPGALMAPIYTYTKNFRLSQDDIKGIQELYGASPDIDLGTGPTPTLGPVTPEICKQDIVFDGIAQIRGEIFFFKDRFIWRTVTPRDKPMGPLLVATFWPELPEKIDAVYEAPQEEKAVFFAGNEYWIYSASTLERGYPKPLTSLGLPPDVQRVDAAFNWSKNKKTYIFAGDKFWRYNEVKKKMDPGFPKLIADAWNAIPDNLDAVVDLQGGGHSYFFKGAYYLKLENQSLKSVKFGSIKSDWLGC
Chain of Matrix metalloproteinase-9 (P14780 whole entry): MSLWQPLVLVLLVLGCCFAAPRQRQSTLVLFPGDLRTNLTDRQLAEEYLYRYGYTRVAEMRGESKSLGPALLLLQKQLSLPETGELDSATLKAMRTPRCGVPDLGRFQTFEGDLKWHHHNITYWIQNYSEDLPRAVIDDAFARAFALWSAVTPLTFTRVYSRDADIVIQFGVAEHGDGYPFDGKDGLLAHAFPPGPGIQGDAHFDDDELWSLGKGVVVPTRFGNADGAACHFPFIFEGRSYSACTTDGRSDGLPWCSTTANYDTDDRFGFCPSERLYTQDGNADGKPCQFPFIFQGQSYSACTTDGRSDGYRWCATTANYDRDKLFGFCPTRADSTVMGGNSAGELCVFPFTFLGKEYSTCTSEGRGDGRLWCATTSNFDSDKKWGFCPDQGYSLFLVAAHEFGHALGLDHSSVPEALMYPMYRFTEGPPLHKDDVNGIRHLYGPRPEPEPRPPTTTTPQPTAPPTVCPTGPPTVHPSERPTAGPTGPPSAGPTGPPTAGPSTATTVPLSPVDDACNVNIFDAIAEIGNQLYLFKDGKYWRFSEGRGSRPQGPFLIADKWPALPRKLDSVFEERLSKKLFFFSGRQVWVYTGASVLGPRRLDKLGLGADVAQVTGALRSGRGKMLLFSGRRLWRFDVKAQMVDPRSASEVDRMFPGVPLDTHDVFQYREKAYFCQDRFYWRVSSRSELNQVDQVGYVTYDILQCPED

IC50 [1] [nM] | IC50 [2] [nM] | IC50 [3] [nM] | Drug uptake (MCF7) | SMILES
< 1 |  |  |  | O=C(NO)C1(S(=O)(=O)c2ccc(Oc3ccc(OC(F)(F)F)cc3)cc2)CCN(C2CC2)CC1
5.1 | 4.1 |  |  | CC(C)(C)NC(=O)c1nc(N)c(C(=O)NCCC(=O)N2CCC(C(=O)NO)(S(=O)(=O)c3ccc(Oc4ccc(OC(F)(F)F)cc4)cc3)CC2)nc1N
< 1 | < 1 |  |  | Nc1nc(C(=O)N2CCC(C(=O)NO)(S(=O)(=O)c3ccc(Oc4ccc(OC(F)(F)F)cc4)cc3)CC2)c(N)nc1C(=O)N1CCCC1
1.6 | < 1 |  |  | CN(C)c1ncc(N2CCC(C(=O)NO)(S(=O)(=O)c3ccc(Oc4ccc(OC(F)(F)F)cc4)cc3)CC2)nc1C#N
< 1 | < 1 | 100 | Active | N[C@@H](CCCCNC(=O)c1ccc2c(c1)C(=O)OC21c2ccc(O)cc2Oc2cc(O)ccc21)C(=O)N1CCC(C(=O)NO)(S(=O)(=O)c2ccc(Oc3ccc(OC(F)(F)F)cc3)cc2)CC1
2.8 | 1.6 |  |  | CC1(C)C(/C=C/C2=C(N3CCC(C(=O)NO)(S(=O)(=O)c4ccc(Oc5ccc(OC(F)(F)F)cc5)cc4)CC3)C(=C/C=C3/N(CCCCS(=O)(=O)O)c4ccccc4C3(C)C)/CCC2)=[N+](CCCCS(=O)(=O)[O-])c2ccccc21
